Experimental data published in ChEMBL document CHEMBL3779860, “A Designed Tryptophan- and Lysine/Arginine-Rich Antimicrobial Peptide with Therapeutic Potential for Clinical Antibiotic-Resistant Candida albicans Vaginitis” (J Med Chem, 2016).
Converted amounts (≈) assume the structure as drawn. The source made the active and inactive calls. The calls are words filed in the database; no cut-off is given here.

Legend:
[1] = tested on: Escherichia coli; test: Antimicrobial activity against Escherichia coli ATCC 25922 assessed as inhibition of […] growth after 16 hrs by broth dilution method; assay type: functional; conditions: ATCC 25922, 16 h
In short: (§1)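 Broth dilution in LB broth; 100 µL of 2 × 10^5 CFU/mL bacterial suspension plus 10 µL sample (stock series in 0.9% NaCl) in 90 µL broth, 37°C for 16 h. Growth read as A600; MIC is the lowest concentration completely inhibiting growth. Mean of three independent experiments run in duplicate.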

[2] = tested on: Bacillus subtilis; test: Antimicrobial activity against Bacillus subtilis assessed as inhibition of […] growth after 16 hrs by broth dilution method; assay type: functional; in short: as §1
[3] = tested on: Staphylococcus aureus; test: Antimicrobial activity against Staphylococcus aureus ATCC 2592 assessed as inhibition of […] growth after 16 hrs by broth dilution method; assay type: functional; conditions: ATCC 2592, 16 h; in short: as §1
[4] = tested on: Candida albicans; test: Antimicrobial activity against antibiotic resistant Candida albicans clinical isolate 08030809 assessed as clone count at 10 mg/ml after 24 hrs by colony counting assay (Rvb > 10^5 CFU); assay type: functional
[5] = tested on: Candida albicans; test: Antimicrobial activity against antibiotic resistant Candida albicans clinical isolate 08030809 assessed as clone count at 10 mg/ml after 3 hrs by colony counting assay (reference value: 3687 +/- 543 CFU); assay type: functional
[6] = tested on: Candida albicans; test: Antimicrobial activity against antibiotic resistant Candida albicans clinical isolate 08030809 in mouse vaginitis model assessed as colony count in lavage liquid of vagina at 10 mg/ml administered as intravaginal instillation measured on day 16; assay type: functional
[7] = tested on: Mus musculus; test: Antiinflammatory activity in antibiotic resistant Candida albicans clinical isolate 08030809 induced mouse vaginitis model assessed as microabscess number in vaginal tissue at 200 ug administered as intravaginal instillation measured after 16 days by hematoxylin-eosin staining based microscopic method (reference value: 61); assay type: functional, Vagina
In short: (§2)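 Mice given weekly subcutaneous estradiol valerate (0.5 mg in 0.1 mL vegetable oil) 72 h before infection. Infected intravaginally with 20 µL of 10^7 CFU/mL C. albicans 08030809. Intravaginal instillation of 20 µL daily for 16 days. Vaginal canals excised after lavage, formalin-fixed, paraffin-embedded, HE-stained. Microabscesses counted per high-power field over 6 fields per section, three independent experiments.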

[8] = tested on: Candida albicans; test: Antimicrobial activity against antibiotic resistant Candida albicans clinical isolate 08030809 assessed as clone count at 10 mg/ml after 6 hrs by colony counting assay (reference value: 14536 +/- 2467 CFU); assay type: functional
[9] = tested on: Candida albicans; test: Antimicrobial activity against antibiotic resistant Candida albicans clinical isolate 08030809 in mouse vaginitis model assessed as decrease in colony count in lavage liquid of vagina at 10 mg/ml administered as intravaginal instillation measured on day 16; assay type: functional; conditions: isolate 08030809, Vagina, topical, 384 h
[10] = tested on: Candida albicans; test: Antimicrobial activity against antibiotic resistant Candida albicans clinical isolate 08030809 assessed as clone count at 10 mg/ml after 1 hr by colony counting assay (reference value: 228 +/- 23 CFU); assay type: functional
[11] = tested on: Candida albicans; test: Antimicrobial activity against antibiotic resistant Candida albicans clinical isolate 08030809 assessed as clone count at 10 mg/ml after 10 mins by colony counting assay (reference value: 102 +/- 11 CFU); assay type: functional
[12] = tested on: Mus musculus; test: Antiinflammatory activity in antibiotic resistant Candida albicans clinical isolate 08030809 induced mouse vaginitis model assessed as reduction in TNF-alpha secretion in vaginal tissue at 10 mg/ml administered as intravaginal instillation measured on day 10 by ELISA; assay type: functional, organism-based; conditions: Vagina
In short: (§3)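 Same estradiol-primed mouse model, infected intravaginally with C. albicans 08030809 and treated by intravaginal instillation (20 µL/mouse). Vaginal canals excised on day 10 of treatment and homogenised in 0.9% NaCl. Supernatant taken after 2,000 g for 15 min. TNF-α, IL-6, IL-1β and IL-10 measured by ELISA. Mean ± SE of three independent experiments; unpaired t-test versus vehicle.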

[13] = tested on: Candida albicans; test: Antimicrobial activity against antibiotic resistant Candida albicans clinical isolate 08030809 assessed as clone count at 10 mg/ml after 12 hrs by colony counting assay (reference value: 54153 +/- 8769 CFU); assay type: functional
[14] = tested on: Mus musculus; test: Antiinflammatory activity in antibiotic resistant Candida albicans clinical isolate 08030809 induced mouse vaginitis model assessed as reduction in IL-10 secretion in vaginal tissue at 10 mg/ml administered as intravaginal instillation measured on day 10 by ELISA; assay type: functional, organism-based; conditions: Vagina; in short: as §3
[15] = tested on: Candida albicans; test: Antimicrobial activity against antibiotic resistant Candida albicans clinical isolate 08030809 assessed as clone count at 10 mg/ml after 30 mins by colony counting assay (reference value: 156 +/- 16 CFU); assay type: functional
[16] = tested on: Mus musculus; test: Antiinflammatory activity in antibiotic resistant Candida albicans clinical isolate 08030809 induced mouse vaginitis model assessed as reduction in IL-6 secretion in vaginal tissue at 10 mg/ml administered as intravaginal instillation measured on day 10 by ELISA; assay type: functional, organism-based; conditions: Vagina; in short: as §3
[17] = tested on: Candida albicans; test: Antimicrobial activity against antibiotic resistant Candida albicans clinical isolate 08030809 assessed as clone count at 10 mg/ml after 1 min by colony counting assay (reference value: 62 +/- 7 CFU); assay type: functional
[18] = tested on: Mus musculus; test: Antiinflammatory activity in antibiotic resistant Candida albicans clinical isolate 08030809 induced mouse vaginitis model assessed as reduction in IL-1beta secretion in vaginal tissue at 10 mg/ml administered as intravaginal instillation measured on day 10 by ELISA; assay type: functional, organism-based; conditions: Vagina; in short: as §3
[19] = tested on: Candida albicans; test: Effect on cell membrane integrity in antibiotic resistant Candida albicans clinical isolate 08030809 at 20 ug/ml measured every 2 mins upto 20 mins by SYTOX green nucleic acid staining-based fluorescence assay; assay type: functional, organism-based
In short: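 Exponential-phase C. albicans 08030809 was washed and resuspended at 10^6 CFU/mL in 10 mM PBS pH 7.4. Cells were loaded with 0.1 µM (final) SYTOX Green for 15 min at 37°C with shaking, then test samples were added. Fluorescence (ex 488/em 530 nm) was recorded every 2 min as RFU. Mean ± SE of five independent experiments.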

[20] = tested on: Mus musculus; test: Antiinflammatory activity in antibiotic resistant Candida albicans clinical isolate 08030809 induced mouse vaginitis model assessed as microabscess number in vaginal tissue at 200 ug administered as intravaginal instillation measured on day 6 by hematoxylin-eosin staining based microscopic method (reference value: 61); assay type: functional, Vagina; in short: as §2
[21] = tested on: Candida albicans; test: Antimicrobial activity against Candida albicans ATCC 2002 assessed as inhibition of yeast growth after 16 hrs by broth dilution method; assay type: functional; conditions: ATCC 2002, 16 h
In short: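 Broth microdilution in Sabouraud liquid medium. Samples are stocks in 0.9% NaCl, 10 µL added to 90 µL broth plus 100 µL of 2 × 10^5 CFU/mL yeast suspension. Incubated 16 h at 28°C, growth read by A600. MIC is the lowest concentration completely inhibiting growth; mean of three independent experiments.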

[22] = Induction of hemolysis in human RBC at 320 ug/mL after 30 mins; assay type: cell-based, Erythrocyte; conditions: red blood cells, read-out: Activity
In short: (§4)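 Serial dilutions were incubated with human erythrocytes for 30 min at 37°C. Supernatant absorbance was read at 540 nm after centrifugation. Hemolysis is expressed as % of the 1% Triton X-100 lysis value, pooled from three independent experiments. The highest concentration tested was 320 µg/mL.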

[23] = Hemolytic activity in human RBC after 30 mins; assay type: ADME, cell-based, Erythrocyte; conditions: for HC10: erythrocyte, 0.5 h; for HC50 at 0.5 h: red blood cells; in short: as §4

| Molecule | MIC [1] [µg/mL] | MIC [2] [µg/mL] | MIC [3] [µg/mL] | MIC [21] [µg/mL] | hemolysis at 0.5 h, 320 ug/mL [22] [%] | HC10 [23] [µg/mL] | HC50 at 0.5 h [23] [µg/mL] | other results |
| --- | --- | --- | --- | --- | --- | --- | --- | --- |
| CC1(C)S[C@@H]2[C@H](NC(=O)[C@H](N)c3ccccc3)C(=O)N2[C@H]1C(=O)O [AMPICILLIN] | 18.7 (≈ 53.5 µM) | 0.02 (≈ 0.0572 µM) | 0.15 (≈ 0.429 µM) | – | – | – | – | – |
| Clc1ccccc1C(c1ccccc1)(c1ccccc1)n1ccnc1 [CLOTRIMAZOLE] | – | – | – | – | – | – | – | Activity [4]: 57425 CFU; Activity [5]: 533 CFU; Activity [6]: 1.2 ×10⁴ CFU/ml; Activity [7]: 10; Activity [8]: 2674 CFU; inhibition in vivo at 10000 µg/mL [9]: 38%; Activity [10]: 178 CFU; Activity [11]: 64 CFU; Activity [12]: inactive; Activity [13]: 15789 CFU; Activity [14]: inactive; Activity [15]: 106 CFU; Activity [16]: inactive; Activity [17]: 42 CFU; Activity [18]: inactive; Activity [19]: inactive; Activity [20]: 18 |
| OC(Cn1cncn1)(Cn1cncn1)c1ccc(F)cc1F [FLUCONAZOLE] | – | – | – | 18.7 (≈ 61.1 µM) | – | – | – | – |
| H-KFFRKLKKSVKKRAKEFFKKPRVIGVSIPF-OH | 2.34 | 9.38 | > 100 | 4.7 | 7.4 | > 320 | > 320 | – |
| H-VKRFKKFFRKFKKSV-NH2 [listing 1 of 2 here] | – | – | – | – | 7.5 | > 320 | > 320 | – |
| H-VKRFKKFFRKFKKSV-NH2 [listing 2 of 2 here] | 37.5 | > 100 | > 100 | 9.38 | – | – | – | – |
| H-VKRFKKFFRKLKKSV-NH2 | 18.8 | 75 | > 100 | 18.8 | 9.7 | > 320 | > 320 | – |
| H-VKRWKKFWRKWKKWW-NH2 [listing 1 of 2 here] | – | – | – | – | 27.6 | 51.7 | > 320 | – |
| H-VKRWKKFWRKWKKWW-NH2 [listing 2 of 2 here] | 18.8 | 4.69 | 4.69 | 2.34 | – | – | – | – |
| H-VKRWKKWWRKLKKSV-NH2 | 18.8 | > 100 | > 100 | 9.38 | 8.7 | > 320 | > 320 | – |
| H-VKWRWKKWRWKWKWKV-NH2 [listing 1 of 2 here] | – | – | – | – | 17.6 | 178.3 | > 320 | – |
| H-VKWRWKKWRWKWKWKV-NH2 [listing 2 of 2 here] | > 100 | > 100 | > 100 | > 100 | – | – | – | – |
| H-VKWRWKWKWRWKWKWKV-NH2 | > 100 | > 100 | > 100 | > 100 | 30.8 | 62.8 | > 320 | – |
